Screening data (PubChem BioAssay)
Sampled rows, rich in hits. Any-hit rate of the full collection: about 2.2%.
STAT3 inh: reduces IL-6 driven STAT3 reporter signal; U3A cells, IL-6 STAT3-luciferase reporter, luminescence; host cell line lacks STAT1; inhibition, % at 5.5 µM; hit rate 0.89% among 190,000; AID 862;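 active means inhibition above the mean inhibition across all screened compounds plus 3 SD, cut at about 44% in these data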
HSP90 refold inh: inhibitors of HSP90 luciferase refolding in rabbit reticulocyte lysate; inhibition, % at 5.6 µM; luciferase refolding luminescence, 3 h; hit rate 0.91% among 290,000; AID 1789;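 active means inhibition above the screen-wide mean plus 3 SD, computed separately per campaign, cut at about 16% in these data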;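 further: inhibitors lower the luminescence because luciferase stays unfolded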
FLuc act counter: firefly luciferase counter-screen for stimulation assays; P08659; ATPlite luciferase biochemical, luminescence, 10 min; 0 = ATP-free wells, 1 = DMSO control; activation factor at 10 µM; 200,000 tested, under 10 active;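 active means luciferase activation factor, scaled between plate controls, of at least 2 with compound at 10 µM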
Target sequence (P08659 whole entry, looked up): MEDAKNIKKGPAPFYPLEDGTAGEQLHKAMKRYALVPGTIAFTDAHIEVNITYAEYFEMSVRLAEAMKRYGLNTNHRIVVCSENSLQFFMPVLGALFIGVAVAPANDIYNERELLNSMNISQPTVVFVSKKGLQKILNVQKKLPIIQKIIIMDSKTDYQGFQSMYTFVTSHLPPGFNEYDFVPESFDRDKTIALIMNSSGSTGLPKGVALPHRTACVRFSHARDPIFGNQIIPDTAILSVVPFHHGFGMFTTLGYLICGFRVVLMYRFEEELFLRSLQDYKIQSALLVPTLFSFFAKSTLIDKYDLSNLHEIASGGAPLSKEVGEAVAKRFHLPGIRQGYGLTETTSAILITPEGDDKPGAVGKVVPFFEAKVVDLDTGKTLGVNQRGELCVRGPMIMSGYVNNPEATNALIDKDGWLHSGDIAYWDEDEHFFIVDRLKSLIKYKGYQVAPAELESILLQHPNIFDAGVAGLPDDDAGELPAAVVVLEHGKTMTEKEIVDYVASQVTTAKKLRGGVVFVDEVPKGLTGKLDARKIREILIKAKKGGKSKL
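System: Luciferase/luciferin detection reagent, cell-free biochemical luciferase assay | Medium: PBS buffer for ATP | Dosing: Test compounds dosed from 2 mM stocks in 100% DMSO | Timing: 10 min at ambient temperature | Signal: Luminescence measurement of luciferase light output | Evaluation: Luciferase activation, seen as luminescence increase over controls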
C8 TRAIL sens: caspase-8 TRAIL sensitization | NB7+C8 cells + TRAIL, ATPlite viability luminescence | inhibition (viability loss, TRAIL sensitization), % at 10 µM | hit rate 1% among 360,000;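 active means compounds causing at least 50% loss of cell viability in the single-dose screen, relative to plate controls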
PPC-1+TRAIL kill: PPC-1 cancer cell killing with TRAIL present. PPC-1 cells + TRAIL, ATPLite viability luminescence. AID 1443. hit rate 0.41% among 220,000. cell killing (% activity), % at 4 µM or 5 µM;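 active means cell killing above 50% in the first pass at 4 µM, then a duplicate retest at 5 µM averaging 50% or more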
FLuc inhib CS: inhibits firefly luciferase, flagging false hits in luciferase inhibition screens | inhibition, % at 10 µM | hit rate 1.5% among 200,000 | P08659 | ATPLite firefly luciferase biochemical luminescence, 10 min;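 active means inhibition above about 50% when tested at 10 µM, limit read from the data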
PPC-1 tox: kills PPC-1 cells | shares compounds with PPC-1+TRAIL kill | PPC-1 viability, ATPlite luminescence, overnight | cytotoxicity, % at 5 µM | hit rate 50% among 1,200 | AID 1447;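 active means reconfirmed compounds whose average cytotoxicity reaches 50% or more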
A number is an active result; - = inactive; . = no result shown.

SMILES	STAT3 inh	HSP90 refold inh	FLuc act counter	C8 TRAIL sens	PPC-1+TRAIL kill	FLuc inhib CS	PPC-1 tox
CCc1nnc(NC(=O)CSc2nc(C)cc(C)c2C#N)s1	-	-	-	73	74	-	74
CCCCN1CC(=O)N2[C@H]3c4cc(C)ccc4OC[C@@H]3[C@H](C(=O)OCC)[C@]2(C)C1=O	.	.	.	-	.	.	.
CCC[C@@H](CN[C@@H](CNC)[C@H](C)CC)NCC1CCC(C(C)(C)C)CC1 (stereo partly specified)	.	-	.	-	.	.	.
Cc1cc(NCc2ccccc2)n2ncc(-c3ccccc3)c2n1	.	-	.	-	.	.	.
COC(=O)C1=C(C)N(CCCC(=O)O)C(=O)NC1c1ccc(C#N)cc1 (stereo unspecified)	.	.	.	-	.	.	.
O=C(COC(=O)CCNS(=O)(=O)c1ccccc1)Nc1ccc(OC(F)F)cc1	.	.	.	-	.	.	.
O=C(N[C@@H](Cc1ccccc1)C(=O)N1CCC2(CC1)NCCc1[nH]cnc12)c1cccc(F)c1	.	-	.	-	.	.	.
O=C(O)c1ccccc1NC(=O)C1CCCO1 (stereo unspecified)	-	-	-	-	-	-	-
O=C(c1ccccc1)c1ncc[nH]1	.	-	.	-	.	.	.
Cc1nc2ccn(Cc3ccccc3)c(=O)c2cc1C(=O)N1CCN(c2ccccc2)CC1	.	-	.	-	.	.	.
Cc1cc(Cl)n2nc(C)c(-c3ccc(Cl)cc3)c2n1	-	-	-	-	54	-	-
CC1(C)CC(=O)C=C(NNC(=O)c2ccccc2O)C1	-	-	-	71	79	91	75
CCOc1ccc(-n2c(SC(C)C)nc3c(c2=O)SCC3)cc1	-	-	-	-	-	-	.
N=c1n(CCN2CCCC2)c2ccccc2n1CC(O)c1ccc(Cl)c(Cl)c1 (stereo unspecified)	-	-	-	-	-	-	-
c1ccc(CSc2ccc(-c3cccs3)nn2)nc1	-	-	-	-	-	-	.
CCc1nnc(NC(=O)CSc2nc3c(cc2C#N)CCC3)s1	-	-	-	64	65	-	69
Cc1ccc(NC(=O)c2csc(-c3ccccc3)c2C)cc1	104	34	-	81	80	85	82
Cc1ccc(/C=N/Nc2nnc(Cl)c3ccccc23)cc1	-	-	-	86	78	94	78
O=C(NCc1ccccc1Br)c1ccncc1	.	-	.	-	.	.	.
CCc1c(-c2ccc(Br)cc2)ncn1Cc1cccc(-c2ccccc2)c1	.	.	.	-	.	.	.
Cn1nccc1C(=O)OCC(=O)Nc1ccccc1Cl	.	-	.	-	.	.	.
CCOc1ccc(-c2cc(C(=O)O)c3ccccc3n2)cc1	-	-	-	83.1	77.5	94.7	77.2
Cc1ccc2nc(-c3ccccn3)oc2c1	-	-	-	67	65	84	65
COc1ccc2c(c1)CCC/C2=N/OC(=O)c1ccccc1OC	-	-	-	-	-	-	.
O=C(Nc1nc2cc3c(cc2s1)OCO3)c1cccc(N2C(=O)CCC2=O)c1	.	-	.	56	-	.	58
SMILES	STAT3 inh	HSP90 refold inh	FLuc act counter	C8 TRAIL sens	PPC-1+TRAIL kill	FLuc inhib CS	PPC-1 tox
CC(C)Oc1ccc(S(=O)(=O)N2CCOCC2)cc1NC(=O)C1=COCCO1	.	.	.	-	.	.	.
CCOC(=O)C1=C(C)N(CCCC(=O)O)C(=O)NC1c1ccc([N+](=O)[O-])cc1 (stereo unspecified)	-	-	-	-	-	-	-
COc1cc(/C=N/NC(=S)Nc2cccc(Cl)c2C)ccc1OCC(=O)N1CC(C)OC(C)C1 (stereo unspecified)	-	-	-	-	-	-	.
O=C(Nc1cc(Cl)ccc1O)C1CCCO1 (stereo unspecified)	-	-	-	-	-	-	.
CCc1cccc(NC(=O)Cc2ccc(OC)c(OC)c2)c1	-	-	-	-	-	-	.
CCN(CC(=O)NCc1ccc(F)cc1)C(=O)C1CCN(C(=O)Nc2ccccc2)CC1	-	-	-	-	-	-	-
Cc1ccc(C#N)c(SCC(=O)Nc2nccs2)n1	-	-	-	-	54	-	59
O=c1c(Cl)c(N2CCOCC2)cnn1-c1nc2ccccc2[nH]1	-	-	-	-	-	71	-
CC(C)c1ccc(C(CC(=O)O)N2Cc3ccccc3C2=O)cc1 (stereo unspecified)	.	-	.	-	.	.	.
COC(=O)C1=C(C)NC(C)=C(C(=O)OCC2CCCO2)C1c1cccc(Br)c1 (stereo unspecified)	.	-	.	-	.	.	.
C#Cc1ccc([C@H]2C=C(C(=O)NCc3ccccc3)O[C@@H](OCC)[C@@H]2CCCO)cc1	.	-	-	-	-	-	.
Cc1ccc(C(=O)Nc2nc3c(s2)CCCC3)o1	-	-	-	65	52	82	53
CC(C)(C)c1ccc(OCc2ccc(C(=O)N3CCOCC3)o2)cc1	-	-	-	-	-	-	.
Cc1nnc2sc(-c3ccccn3)nn12	-	-	-	-	-	-	-
CCOc1ccc(-c2ccc(SCC(=O)Nc3nnc(C)s3)nn2)cc1	-	-	-	62.4	73.5	65.0	74.7
COCC(C)n1c(C)cc(C(=O)COC(=O)c2ccc(N3CCCC3=O)cc2)c1C (stereo unspecified)	-	-	-	-	-	-	-
COCCNC(=S)NNC(=O)c1ccc(-n2cnnn2)cc1	-	-	-	-	-	-	.
Cc1cccc(/C=C2\CCC(=C3SCCCS3)C2=O)c1	-	-	-	82	78	93	80
Cc1ccccc1NC(=O)c1ccccc1NC(=O)CCC(=O)O	-	-	-	-	-	-	.
NC(=O)NC(=O)COC(=O)c1ccc2noc(-c3ccccc3)c2c1	.	-	.	-	.	.	.
O=C(CSc1nccc(=O)[nH]1)NN(c1ccccc1)c1ccccc1	-	-	-	-	-	-	.
CC1CN(C(=O)c2ccc3c(c2)OCO3)CC(C)O1 (stereo unspecified)	-	-	-	-	-	-	-
C/C(=N\Nc1ccccn1)c1ccc(OC(F)F)cc1	-	-	-	-	-	-	.
COc1ccccc1NC(=O)CSc1nnc(CCC(=O)Nc2ccccc2F)n1C	.	-	.	-	-	.	.
